From ChEMBL document CHEMBL4052596, “Dioncophyllines C2, D2, and F and Related Naphthylisoquinoline Alkaloids from the Congolese Liana Ancistrocladus ileboensis with Potent Activities against Plasmodium falciparum and against Multiple Myeloma and Leukemia Cell Lines” (J Nat Prod, 2017)

Tests used:
Plasmodium falciparum [1] = test: Antiprotozoal activity against erythrocytic stage of Plasmodium falciparum NF54 after 48 hrs by [3H]- hypoxanthine incorporation assay; format: functional
Summary of the method: (§1)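 In vitro tests against P. falciparum NF54, T. cruzi, T. b. rhodesiense and L. donovani, with cytotoxicity on rat skeletal myoblast L6 host cells.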

Trypanosoma cruzi = test: Antiprotozoal activity against trypomastigote stage of Trypanosoma cruzi Tulahuen C2C4 infected in rat L6 cells using preincubated for 96 hrs by CPRG/Nonidet-based inverted microscopy; format: functional, cell-based; summary of the method: as §1
Leishmania donovani = test: Antiprotozoal activity against amastigote form of Leishmania donovani MHOM/ET/67/L82 after 72 hrs by Alamar Blue assay; format: functional; settings: MHOM/ET/67/L82, 72 h; summary of the method: as §1
[2] = Selectivity index, ratio of IC50 for rat L6 cells to IC50 for erythrocytic stage of Plasmodium falciparum NF54; format: toxicity; settings: read-out: Ratio IC50
Summary of the method: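 Ratio of the L6 cell IC50 to the P. falciparum IC50. Each IC50 is the mean of two independent assays.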

[3] = Induction of apoptosis in human INA-6 cells after 3 days by V-FITC/ propidium iodide staining-based flow cytometric analysis; format: functional, cell-based
Summary of the method: (§2)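 INA-6 multiple myeloma cells, or mononuclear cells from the peripheral blood of healthy donors, exposed to a range of concentrations for 3 d, with melphalan as reference. Cells stained 10 min with annexin V-FITC and PI in HEPES binding buffer pH 7.4 (140 mM NaCl, 2.5 mM CaCl2), then analysed by flow cytometry. The annexin/PI double-negative fraction counted as viable, and EC50 derived from dose-response curves.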

[4] = system: Trypanosoma brucei rhodesiense; test: Antiprotozoal activity against patient derived Trypanosoma brucei rhodesiense STIB 900 bloodstream form after 72 hrs by Alamar Blue assay; format: functional; settings: STIB 900, 72 h; summary of the method: as §1
L6 = test: Cytotoxicity against rat L6 cells after 72 hrs by Alamar Blue assay; format: cell-based; settings: L6, 72 h; summary of the method: as §1
CCRF-CEM [5] = test: Growth inhibition of human CCRF-CEM cells at 10 uM by resazurin assay relative to control; format: functional; settings: read-out: GI
Summary of the method: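 Drug-sensitive CCRF-CEM leukemia cells treated at a single concentration of 10 μM, with doxorubicin as reference and DMSO vehicle (under 1.0%) as negative control. Viability read by resazurin fluorescence (ex 544, em 590 nm) relative to untreated cells. Three independent experiments, six parallel measurements each.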

PBMC = test: Induction of apoptosis in human PBMC after 3 days by V-FITC/ propidium iodide staining-based flow cytometric analysis; format: cell-based; settings: 72 h; summary of the method: as §2
ADR5000 cell line = test: Growth inhibition of human multi-drug resistant CEM/ADR5000 cells by resazurin assay; format: functional, cell-based
Summary of the method: (§3)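 CCRF-CEM cells and the P-glycoprotein-overexpressing multidrug-resistant subline CEM/ADR5000 treated over a range of concentrations, with doxorubicin as positive control and DMSO (under 1.0%) as negative control. Resazurin fluorescence read at ex 544/em 590 nm against untreated cells. IC50 taken from a calibration curve by linear regression. Mean ± SD of three independent experiments, six parallel measurements each.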

CCRF-CEM [6] = test: Growth inhibition of human CCRF-CEM cells by resazurin assay; format: functional, cell-based; summary of the method: as §3
[7] = Resistance index, ratio of IC50 for human CEM/ADR5000 cells to IC50 for human CCRF-CEM cells; format: functional
Summary of the method: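 Degree of resistance is the IC50 for CEM/ADR5000 divided by the IC50 for CCRF-CEM. Both come from resazurin viability dose-response curves over three independent experiments.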

[8] = Selectivity index, ratio of IC50 for rat L6 cells to IC50 for erythrocytic stage of chloroquine and pyrimethamine resistant Plasmodium falciparum K1; format: toxicity; settings: read-out: Ratio IC50
Summary of the method: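 Selectivity index: IC50 toward rat skeletal myoblast L6 cells (in vitro cytotoxicity, previously published method) divided by IC50 against P. falciparum K1; each IC50 is the mean of two independent assays.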

Plasmodium falciparum [9] = test: Antiprotozoal activity against erythrocytic stage of chloroquine and pyrimethamine resistant Plasmodium falciparum K1 after 48 hrs by [3H]- hypoxanthine incorporation assay; format: functional

Row | SMILES | IC50 (Plasmodium falciparum [1]) [nM] | IC50 (Trypanosoma cruzi) [µM] | IC50 (Leishmania donovani) [µM] | selectivity ratio [2] | EC50 ([3]; Homo sapiens, INA-6, 72 h) [nM] | IC50 [4] [µM] | IC50 (L6) [µM] | also measured
1 | COc1cc2c(c(OC)c1-c1c(C)cc(OC)c3c(OC)cccc13)[C@@H](C)N[C@@H](C)C2 | 726 | 12.4 | 25.4 | 41 | 4800 | 0.313 | 30 | –
2 | COc1cccc2c(-c3ccc(O)c4c3C[C@@H](C)N[C@H]4C)c(C)cc(OC)c12 | 702 | 44.5 | 228 | 61.7 | – | 4.83 | 43.3 | –
3 | COc1ccc(-c2ccc3c(c2O)[C@@H](C)N[C@H](C)C3)c2cc(C)cc(OC)c12 | 228 | 26.3 | > 265 | 17.6 | 2600 | 8.08 | 4.02 | inhibition of growth at 10 µM (CCRF-CEM [5]): < 50%; EC50 (PBMC): 19 µM; IC50 (ADR5000 cell line): 5.31 µM; IC50 (CCRF-CEM [6]): 1860 nM; Ratio IC50 [7]: 2.9
4 | COc1cc(C)c(-c2ccc3c(c2O)[C@@H](C)N[C@H](C)C3)c2cccc(O)c12 | – | – | – | – | 1500 | – | – | –
5 | COc1cc2c(c(O)c1-c1c(C)cc(OC)c3c(OC)cccc13)C(C)=N[C@H](C)C2 | 6510 | 104 | 146 | 5.4 | – | 22.7 | 34.9 | –
6 | COc1ccc(-c2ccc(O)c3c2C[C@@H](C)N[C@H]3C)c2cc(C)cc(OC)c12 | 90 | 14.6 | 107 | 161 | 21000 | 0.585 | 14.5 | EC50 (PBMC): 16 µM; selectivity ratio [8]: 323; IC50 (Plasmodium falciparum [9]): 45 nM
7 | COc1ccc(-c2ccc3c(c2O)[C@@H](C)N(C)[C@H](C)C3)c2cc(C)cc(OC)c12 | 107 | 55 | 136 | 586 | 32000 | 13.7 | 62.8 | –
8 | N[C@@H](Cc1ccc(N(CCCl)CCCl)cc1)C(=O)O | – | – | – | – | 2000 | – | – | –
9 | COc1cccc2c(-c3ccc4c(c3O)[C@@H](C)N[C@H](C)C4)c(C)cc(O)c12 (stereo in doubt; M-11) | – | – | – | – | – | – | – | EC50 (PBMC): 50 µM; EC50 ([3]; ina-6): 16000 nM
10 | COc1cccc2c(-c3ccc4c(c3O)[C@@H](C)N[C@H](C)C4)c(C)cc(O)c12 (stereo in doubt; P-11) | – | – | – | – | – | – | – | EC50 ([3]; ina-6): 2700 nM
11 | O=C(Cn1ccnc1[N+](=O)[O-])NCc1ccccc1 [BENZNIDAZOLE] | – | 2.32 | – | – | – | – | – | –
12 | COc1cccc2c(-c3ccc4c(c3O)[C@@H](C)N[C@H](C)C4)c(C)cc(OC)c12 [DIONCOPHYLLINE A] | – | – | – | – | 220 | – | – | inhibition of growth at 10 µM (CCRF-CEM [5]): < 50%; IC50 (ADR5000 cell line): 0.52 µM; IC50 (CCRF-CEM [6]): 243 nM; Ratio IC50 [7]: 2.1
13 | COc1cc(C)c(-c2ccc(O)c3c2C[C@@H](C)N[C@@H]3C)c2cccc(O)c12 [DIONCOPHYLLINE C] | – | – | – | – | 7500 | – | – | EC50 (PBMC): 9 µM
14 | COc1cccc2c1C(=O)c1c(O)c3c(c(O)c1C2=O)C[C@@](O)(C(=O)CO)C[C@@H]3O[C@H]1C[C@H](N)[C@H](O)[C@H](C)O1 [DOXORUBICIN] | – | – | – | – | – | – | – | IC50 (ADR5000 cell line): 30.1 µM; IC50 (CCRF-CEM [6]): 17 nM; Ratio IC50 [7]: 1769
15 | COc1cccc2c(-c3ccc4c(c3O)[C@@H](C)N(C(C)=O)[C@H](C)C4)c(C)cc(OC)c12 [N-ACETYLDIONCOPHYLLINE A] | – | – | – | – | 800 | – | – | –
